Experiments:
Format in all cases: functional
Rattus norvegicus [1] = assay: Effect on 24-hcumulative iron excretion in the urine of non-iron-overloaded bileduct-cannulated rats at a concentration of 450 umol/kg after subcutaneous administration
Summary of the method: (§1)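 Drugs given subcutaneously in Cremophor RH-40/water (40:60) to non-iron-overloaded, bile duct-cannulated rats. Rats were fasted 24 h before dosing, and the fast continued through the experiment. Bile and urine iron were collected over 24 h and reported as induced iron (mg/kg rat) with fractions in bile and urine. Efficiency is the percentage of the theoretical total (8.37 mg/kg). n = 2–6 per group.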

Rattus norvegicus [2] = assay: Effect on 24-h cumulative iron excretion in the urine of non-iron-overloaded bileduct-cannulated rats at a concentration of 450 umol/kg after subcutaneous administration; summary of the method: as §1
Rattus norvegicus [3] = assay: Effect on 24-hcumulative iron excretion in the urine of non-iron-overloaded bileduct-cannulated rats at a concentration of 150 umol/kg after subcutaneous administration; summary of the method: as §1
Rattus norvegicus [4] = assay: Effect on 24-h cumulative iron excretion in the urine of non-iron-overloaded bileduct-cannulated rats at a concentration of 150 umol/kg after subcutaneous administration; summary of the method: as §1
Rattus norvegicus [5] = assay: Effect on 24-h cumulative iron excretion in the bile of non-iron-overloaded bileduct-cannulated rats at a concentration of 150 umol/kg after subcutaneous administration
Summary of the method: as §1, with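 “urine.” for “urine. Efficiency is the percentage of the theoretical total (8.37 mg/kg). n = 2–6 per group.”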

SMILES | Iron excretion (Rattus norvegicus [1]) | Iron excretion (Rattus norvegicus [2]) | Iron excretion (Rattus norvegicus [3]) | Iron excretion (Rattus norvegicus [4]) | Iron excretion (Rattus norvegicus [5])
NCCCCCN(O)C(=O)CCC(=O)O | -0.003 mg/kg | 0% |  |  | 
CC(=O)N(O)CCCCCN | -0.001 mg/kg | 0% |  |  | 
CCCCCCCCCC(=O)N(O)CCCCC(=O)N(O)CCCCC(=O)N(O)CCCCCN.Cl |  |  | 0.017 mg/kg | 9.2% | 
CC(=O)N(O)CCCCCCCC(=O)N(O)CCCCCCCC(=O)N(O)CCCCCN.Cl |  |  | 0 mg/kg | 0% | 
CC(=O)N(O)CCCCC(=O)N(O)CCCCC(=O)N(O)CCCCCN.Cl |  |  | 0.021 mg/kg | 9.4% | 
CC(=O)N(O)CCCCCNC(=O)CCC(=O)N(O)CCCCCNC(=O)CCC(=O)N(O)CCCCCN [DEFEROXAMINE] |  |  | 0.059 mg/kg | 25.4% | 74.6%
